# Experimental data collected from several papers.
# Compare with care: the assays were run in different laboratories.
# Target: Mitogen-activated protein kinase kinase kinase 3 (MAP3K3, Homo sapiens, UniProt Q99759)
# One construct used (Q99759 1-626): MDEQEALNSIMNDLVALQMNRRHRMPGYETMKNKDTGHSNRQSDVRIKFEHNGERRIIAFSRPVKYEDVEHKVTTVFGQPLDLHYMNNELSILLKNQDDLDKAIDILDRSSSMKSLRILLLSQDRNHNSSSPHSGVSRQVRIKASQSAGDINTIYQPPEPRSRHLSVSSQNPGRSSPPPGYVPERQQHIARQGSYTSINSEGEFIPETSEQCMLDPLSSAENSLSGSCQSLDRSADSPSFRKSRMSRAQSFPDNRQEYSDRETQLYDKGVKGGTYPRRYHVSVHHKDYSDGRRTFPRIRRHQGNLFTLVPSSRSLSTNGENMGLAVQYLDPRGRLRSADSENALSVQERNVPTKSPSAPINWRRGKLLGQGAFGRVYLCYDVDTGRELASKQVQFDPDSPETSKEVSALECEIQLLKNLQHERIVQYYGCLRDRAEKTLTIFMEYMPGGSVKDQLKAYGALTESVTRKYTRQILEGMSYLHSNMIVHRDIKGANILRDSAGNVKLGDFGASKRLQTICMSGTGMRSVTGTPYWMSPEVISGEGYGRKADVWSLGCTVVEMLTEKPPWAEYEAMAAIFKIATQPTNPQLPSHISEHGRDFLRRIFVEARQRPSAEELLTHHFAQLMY
Structure (SMILES),effect on,technique,concentration,remaining binding [%]
COc1cnc(Nc2cccc(S(N)(=O)=O)c2)nc1N1CCN(c2ccccc2)CC1,binding,competition with immobilised ligand,1 µM,82
FC(F)(F)Oc1cccc(-c2cnc3ccc(-c4ccncc4)nn23)c1,cell-free assay,competition with immobilised ligand,5 µM,51
COc1ccc2c(O[C@@H]3C[C@H]4C(=O)N[C@]5(C(=O)O)CC5/C=C\CCCCC[C@H](NC(=O)OC5CCCC5)C(=O)N4C3)cc(-c3csc(NC(=O)C(C)C)n3)nc2c1C (stereo partly shown),cell-free assay,competition with immobilised ligand,1 µM,79
CC1CCCN1c1nccc(-c2cnn3ncccc23)n1 (stereo not shown),binding,,1 µM,97
O=C(N1CCS(=O)(=O)CC1)N1C[C@H](c2ccc(OC(F)(F)F)cc2)C[C@H](c2nc(C3CC3)no2)C1,cell-free assay,competition with immobilised ligand,1 µM,100
N[C@H]1CCN(c2nccc(-c3cnn4ncccc34)n2)C1,binding,,1 µM,100
CN1CCN(c2cnc3c(C4CCN(C(=O)c5ccc(OC(F)(F)F)cc5N)CC4)ncnc3c2)CC1,cell-free assay,competition with immobilised ligand,1 µM,94
Cc1cnc(Nc2ccc(C(=O)N3CCC(N4CCCC4)CC3)cc2)nc1-c1cc2ccccc2s1,binding,competition with immobilised ligand,1 µM,19
CN(C)c1ncc(F)c(-c2cnn3ncccc23)n1,binding,,1 µM,90
CS(=O)(=O)NCC[C@H](NC(=O)c1cncc2c1cnn2-c1ccc(F)cc1)c1ccnc(S(C)(=O)=O)c1,cell-free assay,competition with immobilised ligand,1 µM,100
C[C@H]1CCN(c2nccc(-c3cnn4ncccc34)n2)C1,binding,,1 µM,59
O=C(c1ccc(Nc2ncc(Cl)c(-c3cc4ccccc4s3)n2)cc1)N1CCC(N2CCCC2)CC1,binding,competition with immobilised ligand,1 µM,34
O=C(O)[C@H]1[C@H](Cn2nnc3ccccc3c2=O)CC[C@@H]1C(=O)c1ccc(OCCC2CCOCC2)cc1,cell-free assay,competition with immobilised ligand,1 µM,100
O=C(NCCCN1CCOCC1)c1ccc(Nc2nccc(-c3cc4ccccc4s3)n2)cc1,binding,competition with immobilised ligand,1 µM,65
C[C@@H]1CN(c2cc(-c3nn(C)c4ccc(OC5(C)CC5)cc34)ncn2)C[C@H](C)O1,cell-free assay,competition with immobilised ligand,1 µM,90
CN(c1nccc(-c2cnn3ncccc23)n1)C1CC1,binding,,1 µM,100
CC(=O)N1CCC(c2ccc(C(=O)NC(=N)N)cc2C(F)(F)F)CC1,cell-free assay,competition with immobilised ligand,1 µM,90
C[C@@H](c1ccc(-n2cnc3c(N)ncnc32)cc1)N1CCc2nn(C)c(Cc3ccccc3)c2C1=O,binding,competition with immobilised ligand,0.1 µM,79
F[C@@H]1CCN(c2nccc(-c3cnn4ncccc34)n2)C1,binding,,1 µM,100
COc1cnc(Nc2cccc(S(N)(=O)=O)c2)nc1N1CCN(c2ccccc2)C(=O)C1,binding,competition with immobilised ligand,1 µM,84
O=C(Nc1c[nH]nc1C(=O)NC1CCNCC1)c1cc(F)cc(F)c1,binding,competition with immobilised ligand,1 µM,89
CN(C)c1nccc(-c2cnn3ncccc23)n1,binding,,1 µM,100
